Reference: ChEMBL document CHEMBL1157559, “Synthesis and biological evaluation of novel pyrazolyl-2,4-thiazolidinediones as anti-inflammatory and neuroprotective agents” (Bioorg Med Chem, 2010)
The source made the active and inactive calls. The rule behind the calls is not given here.

Legend:
Rattus norvegicus [1] = assay: Gastrointestinal toxicity in Wistar albino rat assessed as hyperemia at 100 mg/kg/day, po administered twice daily for 3 days; format: organism-based; parameters: route oral; conditions: in vivo, 72 h
In short: (§1)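 Male rats 180–200 g, groups of five, fasted 12 h with water available. Compounds given orally as two equal doses at 0 and 12 h, 100 mg/kg per day, for three successive days; vehicle control 1% gum acacia. Rats killed 6 h after last dose. Stomach opened along greater curvature, washed with cold saline and inspected under 3× lens for hyperemia, hemorrhage, erosions or ulcers.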

SH-SY5Y [2] = assay: Neuroprotective activity in human SH-SY5Y cells assessed as inhibition of LPS, IFN-gamma-stimulated THP1 cellular supernatant-induced cytotoxicity after 72 hrs by LDH assay; format: functional, cell-based
In short: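 SH-SY5Y cells plated 24 h, then medium replaced with supernatant from THP-1 cells stimulated with LPS + IFN-γ for 48 h. Compound added directly to the SH-SY5Y cells at the time of transfer. Cell death measured by LDH release after 72 h; 4–6 independent experiments.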

SH-SY5Y [3] = assay: Neuroprotective activity in human SH-SY5Y cells assessed as inhibition of H2O2-induced cytotoxicity after 72 hrs by LDH assay; format: functional, cell-based
In short: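 SH-SY5Y cells plated in DMEM-F12 with 5% FBS. After 24 h, medium replaced with medium containing H2O2 (500 µM in methods, 250 µM in figure legend), and compound added directly at that time. Cell death measured by LDH release 72 h later.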

[4] = target: T1, Prostaglandin G/H synthase 2 (Homo sapiens) (UniProt P35354); conditions: at 10 µM
T1 sequence (whole entry): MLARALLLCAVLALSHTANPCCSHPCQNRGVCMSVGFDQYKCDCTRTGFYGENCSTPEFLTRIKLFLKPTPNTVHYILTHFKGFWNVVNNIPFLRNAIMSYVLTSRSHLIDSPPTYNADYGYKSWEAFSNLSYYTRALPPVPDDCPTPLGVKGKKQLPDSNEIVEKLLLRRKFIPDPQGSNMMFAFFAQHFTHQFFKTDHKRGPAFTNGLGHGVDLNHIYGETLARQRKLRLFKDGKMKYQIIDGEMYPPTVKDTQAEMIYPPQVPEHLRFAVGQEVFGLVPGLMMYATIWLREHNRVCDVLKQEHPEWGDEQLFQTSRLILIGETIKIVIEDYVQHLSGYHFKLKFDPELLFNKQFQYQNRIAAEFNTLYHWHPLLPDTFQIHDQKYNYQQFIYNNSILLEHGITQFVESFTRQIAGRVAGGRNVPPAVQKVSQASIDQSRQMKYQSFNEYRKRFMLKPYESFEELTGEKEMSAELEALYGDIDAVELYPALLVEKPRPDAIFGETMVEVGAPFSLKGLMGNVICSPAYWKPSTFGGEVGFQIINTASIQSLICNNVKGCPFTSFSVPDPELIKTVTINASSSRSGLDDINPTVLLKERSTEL

THP-1 [5] = assay: Cytotoxicity against LPS and IFN-gamma-stimulated human THP1 cells after 24 hrs; format: functional, cell-based; conditions: THP-1, 24 h
In short: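 THP-1 cells, 24-well, in DMEM-F12 with 5% FBS. Compound or DMSO added 15 min before LPS 0.5 µg/mL plus IFN-γ 150 U/mL. After 24 h, LDH release (fraction of Triton-lysed value, OD 490) and MTT were read. EC50 taken from curves of at least three independent experiments; the lower of the two assay values was reported.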

THP-1 [6] = assay: Inhibition of MCP1 release in human THP1 cells after 24 hrs by ELISA; format: functional, cell-based
In short: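 THP-1 cells pretreated 15 min with compound, then stimulated with LPS 0.5 µg/mL plus IFN-γ 150 U/mL. After 24 h, MCP-1 (ng/mL) measured in cell-free medium by ELISA.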

Rattus norvegicus [7] = assay: Antiinflammatory activity in po dosed Wistar albino rat acute inflammatory model assessed as inhibition of formalin-induced paw edema administered 1 hr before formalin challenge measured after 3 hrs by plethysmometer; format: functional
In short: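 Rats dosed orally at 5, 10, 20, 40 and 50 mg/kg body weight. Edema volume inhibition measured 3 h after subplantar formalin (2%, 0.1 mL), and ED50 determined from these doses.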

Rattus norvegicus [8] = assay: Gastrointestinal toxicity in Wistar albino rat assessed as ulceration at 100 mg/kg/day, po administered twice daily for 3 days; format: organism-based; parameters: route oral; conditions: in vivo, 72 h; in short: as §1
Rattus norvegicus [9] = assay: Antiinflammatory activity in Wistar albino rat acute inflammatory model assessed as inhibition of formalin-induced paw edema at 20 mg/kg, po administered 1 hr before formalin challenge measured after 1 hr by plethysmometer relative to control; format: functional; parameters: scale not given: the % may be the effect or the level left
In short: (§2)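 Male Wistar rats, 180–200 g, groups of five. Test compound 20 mg/kg po; 1 h later 0.1 mL 2% formalin injected subplantar into left hind paw under light ether anesthesia. Paw volume by water plethysmometer at 0 and 1, 2, 3, 4 h after formalin. % inhibition = (Vt−V0)control minus (Vt−V0)treated, divided by (Vt−V0)control ×100. Mean ± SEM, ANOVA with Student–Newman–Keuls.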

Rattus norvegicus [10] = assay: Antiinflammatory activity in Wistar albino rat acute inflammatory model assessed as inhibition of formalin-induced paw edema at 20 mg/kg, po administered 1 hr before formalin challenge measured after 3 hrs by plethysmometer relative to control; format: functional; parameters: scale not given: the % may be the effect or the level left; in short: as §2
SH-SY5Y [11] = assay: Antineurotoxicity in human SH-SY5Y cells assessed as inhibition human THP1 cell supernatant-induced cytotoxicity compound pretreated 24 to 48 hrs to THP1 cells measured after 72 hrs of supernatant addition; format: functional, cell-based
In short: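 THP-1 cells in DMEM-F12 with 5% FBS, pretreated 15 min with compound or DMSO, then stimulated with LPS 0.5 µg/mL plus IFN-γ 150 U/mL for 24 or 48 h. Cell-free supernatant transferred to SH-SY5Y cells plated 24 h earlier. After 72 h, viability by LDH release and MTT. IC50 from curves of at least three independent experiments.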

HL-60 = assay: Inhibition of phagocyte respiratory burst in human HL60 cells after 6 to 7 days by luminol-induced chemiluminescence; format: functional, cell-based
In short: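 HL-60 cells differentiated 6–7 days in DMEM-F12 with 10% FBS and 1.3% DMSO, washed into serum-free, phenol red-free medium, then held 30 min at 37 °C before compound or DMSO was added. Luminol injected, 7.5 min baseline recorded, then FMLP injected (final 1 µM; luminol 5 mM; DMSO 0.5%). Chemiluminescence recorded 30 min at 37 °C; read-out was area under the curve.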

Rattus norvegicus [12] = assay: Antiinflammatory activity in Wistar albino rat sub-acute inflammatory model assessed as inhibition of formalin-induced paw edema at 20 mg/kg, po administered daily for 7 days by plethysmometer relative to control; format: functional; conditions: 168 h
In short: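 Rats dosed orally at 20 mg/kg daily for 7 consecutive days. 0.1 mL 2% formalin given subplantar in left hind paw under light ether 1 h after the first oral dose, with a second injection on day 3. Paw edema weight (g) measured on day 8. % inhibition = (control − treated)/control ×100. Groups of five.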

[13] = Acute toxicity in po dosed Swiss albino mouse after 24 hrs; format: organism-based; conditions: in vivo, read-out: ALD50
In short: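 Four groups of five Swiss albino mice (20–30 g), fasted 24 h beforehand, given compounds orally at graded doses of 0–300 mg/kg. Mortality recorded at each dose level after 24 h to estimate the acute lethal dose (ALD50).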

Compound: O=C1NC(=O)/C(=C/c2cn(-c3ccc([N+](=O)[O-])cc3)nc2-c2ccc(Cl)cc2)S1
- Activity (Rattus norvegicus [1]): Non-toxic
- inhibition (SH-SY5Y [2]): inactive
- inhibition (SH-SY5Y [3]): inactive
- inhibition [4]: 19.4%
- EC50 (THP-1 [5]): > 100 µM
- inhibition (THP-1 [6]): inactive
- ED50 (Rattus norvegicus [7]): 15.2 mg/kg
- Activity (Rattus norvegicus [8]): 0%
- Activity (Rattus norvegicus [9]): 24%
- Activity (Rattus norvegicus [10]): 68%
- IC50 (SH-SY5Y [11]): 2 µM
- IC50 (HL-60): 1 µM
- inhibition in vivo at 20 mg/kg (Rattus norvegicus [12]): 51%
- LD50 at 24 h [13]: > 300 mg/kg
